Laboratory results published in ChEMBL document CHEMBL5120856, “New salicylic acid derivatives, double inhibitors of glycolate oxidase and lactate dehydrogenase, as effective agents decreasing oxalate production” (Eur J Med Chem, 2022).
The source made the active and inactive calls. The rule behind the calls is not given here.

How the values were obtained:
Hepatocyte [1] = assay: Inhibition of GO/LDHA in hyperoxaluric-primary hepatocyte isolated from Hoga1-knockdown PH3 C57BL/6 mouse assessed as relative oxalate output at 10 uM measured at 24 hrs in the presence of hydroxyproline relative to control; assay type: cell-based
How it was run: (§1)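 Hoga1-/- mouse primary hepatocytes challenged with 10 mM hydroxyproline, inhibitor 10 μM; extracellular oxalate measured by colorimetric kit 24 and 48 h after dosing, given as ratio to oxalate without inhibitor; negative values are below detection limit; mean of three/four replicates ± SD.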

Hepatocyte [2] = assay: Inhibition of GO/LDHA in hyperoxaluric-primary hepatocyte isolated from Grhpr-knockdown PH2 C57BL/6 mouse assessed as relative oxalate output at 10 uM measured at 48 hrs in the presence of glycolate relative to control; assay type: cell-based
How it was run: (§2)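 Grhpr-/- mouse primary hepatocytes cultured with 10 mM glycolate, inhibitor at 10 μM; extracellular oxalate determined colorimetrically at 24 and 48 h post-treatment, expressed relative to untreated medium (RO); negative RO means below detection limit; three/four replicates, mean ± SD.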

Hepatocyte [3] = assay: Cytotoxicity against hyperoxaluric-primary hepatocyte isolated from Agxt1-knockdown PH1 C57BL/6 mouse assessed as cell death at 10 uM by MTS assay; assay type: toxicity, cell-based; settings: hepatocytes, Agxt1-knockdown PH1, 10 µM
How it was run: (§3)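 Primary hepatocytes from Agxt1-/- (PH1, 5 mM glycolate), Grhpr-/- (PH2, 10 mM glycolate) or Hoga1-/- (PH3, 10 mM hydroxyproline) mice, incubated with inhibitor at 10 μM; viability followed through the oxalate assay by MTS tetrazolium method.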

2-Hydroxyacid oxidase 1 [4] = biological target: T1, 2-Hydroxyacid oxidase 1 (Homo sapiens, UniProt Q9UJM8); assay: Non-competitive mixed inhibition of N-terminal His-tagged human recombinant glycolate oxidase expressed in Escherichia coli BL21 (DE3) cells assessed as inhibition constant using varying concentration of glycolate as substrate measured every 60 sec for 15 mins by Amplex red and horseradish peroxidase based fluorescence assay
T1 sequence (Q9UJM8 whole entry): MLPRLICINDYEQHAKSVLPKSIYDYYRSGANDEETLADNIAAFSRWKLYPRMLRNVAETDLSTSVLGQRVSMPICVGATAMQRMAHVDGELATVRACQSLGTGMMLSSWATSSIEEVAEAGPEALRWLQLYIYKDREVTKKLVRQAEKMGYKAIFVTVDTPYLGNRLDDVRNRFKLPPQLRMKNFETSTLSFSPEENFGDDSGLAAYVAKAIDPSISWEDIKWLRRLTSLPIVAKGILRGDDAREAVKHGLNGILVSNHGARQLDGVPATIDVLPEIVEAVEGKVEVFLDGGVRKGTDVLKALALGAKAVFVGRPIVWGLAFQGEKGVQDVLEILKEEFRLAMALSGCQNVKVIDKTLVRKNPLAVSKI

[5] = biological target: T2, L-lactate dehydrogenase A chain (Homo sapiens, UniProt P00338); assay: Non-competitive inhibition of human recombinant LDHA assessed as decrease in Vmax with no effect on Km using pyruvate as substrate upto 20 uM
Hepatocyte [6] = assay: Cytotoxicity against hyperoxaluric-primary hepatocyte isolated from Grhpr-knockdown PH2 C57BL/6 mouse assessed as cell death at 10 uM by MTS assay; assay type: toxicity, cell-based; settings: hepatocytes, Grhpr-knockdown PH2 (primary hyperoxaluria type 2); how it was run: as §3
Hepatocyte [7] = assay: Inhibition of GO/LDHA in hyperoxaluric-primary hepatocyte isolated from Grhpr-knockdown PH2 C57BL/6 mouse assessed as relative oxalate output at 10 uM measured at 24 hrs in the presence of glycolate relative to control; assay type: cell-based; how it was run: as §2
2-Hydroxyacid oxidase 1 [8] = biological target: T1, 2-Hydroxyacid oxidase 1; assay: Inhibition of N-terminal His-tagged human recombinant glycolate oxidase expressed in Escherichia coli BL21 (DE3) cells using glycolate as substrate preincubated for 10 mins followed by substrate addition and measured after 10 mins by Amplex red and horseradish peroxidase based fluorescence assay
[9] = biological target: L-lactate dehydrogenase B chain (Homo sapiens, UniProt P07195); assay: Inhibition of human recombinant LDHB using pyruvate as substrate preincubated for 10 mins followed by substrate addition and measured every 60 sec for 10 mins in the presence of NADH by fluorescence assay
Sequence of L-lactate dehydrogenase B chain (P07195 whole entry): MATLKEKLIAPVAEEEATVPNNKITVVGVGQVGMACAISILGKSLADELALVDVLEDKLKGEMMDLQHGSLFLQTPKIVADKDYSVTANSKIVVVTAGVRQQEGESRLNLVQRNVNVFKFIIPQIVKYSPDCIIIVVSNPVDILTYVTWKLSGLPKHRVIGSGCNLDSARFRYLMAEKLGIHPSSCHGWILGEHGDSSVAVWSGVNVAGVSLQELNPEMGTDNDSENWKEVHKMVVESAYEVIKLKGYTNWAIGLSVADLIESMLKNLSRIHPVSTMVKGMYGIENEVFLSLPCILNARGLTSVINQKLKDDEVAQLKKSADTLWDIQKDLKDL

Hepatocyte [10] = assay: Inhibition of GO/LDHA in hyperoxaluric-primary hepatocyte isolated from Agxt1 knockdown PH1 C57BL/6 mouse assessed as relative oxalate output at 10 uM measured at 24 hrs in the presence of glycolate relative to control; assay type: cell-based
How it was run: (§4)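 Agxt1-/- mouse primary hepatocytes cultured with 5 mM glycolate, inhibitor at 10 μM; extracellular oxalate measured by colorimetric kit 24 and 48 h after inhibitor addition; relative oxalate = oxalate with inhibitor over oxalate without inhibitor; negative values mean below detection limit; mean of three/four replicates ± SD.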

[11] = biological target: T3, 2-Hydroxyacid oxidase 1 (Homo sapiens) (UniProt Q9UJM8); assay: Non-competitive mixed inhibition of N-terminal His-tagged human recombinant glycolate oxidase expressed in Escherichia coli BL21 (DE3) cells assessed as decrease in Vmax with increase in apparent Km using glycolate as substrate upto 60 microM
T3 sequence (whole entry): T1 sequence (Q9UJM8 whole entry)

Hepatocyte [12] = assay: Cytotoxicity against hyperoxaluric-primary hepatocyte isolated from Hoga1-knockdown PH3 C57BL/6 mouse assessed as cell death at 10 uM by MTS assay; assay type: toxicity, cell-based; settings: hepatocytes, Hoga1-knockdown PH3, 10 µM; how it was run: as §3
[13] = biological target: T4, Prostaglandin G/H synthase 2 (Homo sapiens, UniProt P35354); assay: Inhibition of human COX-2 using arachidonic acid as substrate measured every 60 sec for 10 mins by fluorescence based assay
T4 sequence (P35354 whole entry): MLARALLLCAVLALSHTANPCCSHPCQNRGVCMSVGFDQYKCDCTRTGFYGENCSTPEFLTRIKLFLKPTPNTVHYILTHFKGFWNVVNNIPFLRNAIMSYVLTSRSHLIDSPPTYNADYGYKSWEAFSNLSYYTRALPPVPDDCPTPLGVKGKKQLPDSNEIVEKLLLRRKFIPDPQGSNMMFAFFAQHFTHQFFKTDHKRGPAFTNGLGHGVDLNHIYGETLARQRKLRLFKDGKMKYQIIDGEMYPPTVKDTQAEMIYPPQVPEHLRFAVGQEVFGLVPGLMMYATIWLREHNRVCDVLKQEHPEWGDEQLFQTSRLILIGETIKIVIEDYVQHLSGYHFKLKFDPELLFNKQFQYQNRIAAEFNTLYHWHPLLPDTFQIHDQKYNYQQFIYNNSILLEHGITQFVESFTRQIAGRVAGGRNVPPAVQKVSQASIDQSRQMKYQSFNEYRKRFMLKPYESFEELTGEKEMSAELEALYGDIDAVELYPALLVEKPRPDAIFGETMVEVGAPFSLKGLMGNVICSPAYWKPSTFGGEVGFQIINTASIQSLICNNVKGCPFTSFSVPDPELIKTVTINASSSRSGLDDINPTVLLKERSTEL

Hepatocyte [14] = assay: Inhibition of GO/LDHA in hyperoxaluric-primary hepatocyte isolated from Agxt1 knockdown PH1 C57BL/6 mouse assessed as relative oxalate output at 10 uM measured at 48 hrs in the presence of glycolate relative to control; assay type: cell-based; how it was run: as §4
[15] = biological target: T2, L-lactate dehydrogenase A chain; assay: Inhibition of human recombinant LDHA using pyruvate as substrate preincubated for 10 mins followed by substrate addition and measured every 60 sec for 10 mins in the presence of NADH by fluorescence assay
HEK293 = assay: Cytotoxicity against HEK293 cells assessed as reduction in cell viability upto 50 uM measured after 48 hrs by MTT assay; assay type: toxicity, cell-based; settings: human, hek293, 48 h
Hepatocyte [16] = assay: Inhibition of GO/LDHA in hyperoxaluric-primary hepatocyte isolated from Hoga1-knockdown PH3 C57BL/6 mouse assessed as relative oxalate output at 10 uM measured at 48 hrs in the presence of hydroxyproline relative to control; assay type: cell-based; how it was run: as §1
2-Hydroxyacid oxidase 1 [17] = biological target: T5, 2-Hydroxyacid oxidase 1 (Mus musculus, UniProt Q9WU19); assay: Inhibition of N-terminal His-tagged mouse recombinant glycolate oxidase expressed in Escherichia coli BL21 (DE3) cells using glycolate as substrate preincubated for 10 mins followed by substrate addition and measured after 10 mins by Amplex red and horseradish peroxidase based fluorescence assay
T5 sequence (Q9WU19 whole entry): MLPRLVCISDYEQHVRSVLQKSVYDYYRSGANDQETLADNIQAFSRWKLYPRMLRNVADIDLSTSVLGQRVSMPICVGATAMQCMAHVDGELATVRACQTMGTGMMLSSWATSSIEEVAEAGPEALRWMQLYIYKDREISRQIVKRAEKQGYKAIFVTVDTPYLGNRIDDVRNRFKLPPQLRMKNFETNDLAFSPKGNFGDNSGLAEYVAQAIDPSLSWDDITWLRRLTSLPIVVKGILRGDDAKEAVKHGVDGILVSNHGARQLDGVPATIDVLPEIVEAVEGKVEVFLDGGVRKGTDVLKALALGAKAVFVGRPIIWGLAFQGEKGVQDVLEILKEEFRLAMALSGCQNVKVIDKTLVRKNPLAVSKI

[18] = biological target: T2, L-lactate dehydrogenase A chain; assay: Non-competitive inhibition of human recombinant LDHA assessed as inhibition constant using varying concentration of pyruvate as substrate preincubated for 10 mins followed by substrate addition and measured every 60 sec for 10 mins in the presence of NADH by fluorescence assay

| Ki (2-Hydroxyacid oxidase 1 [4]) | inhibition [5] | IC50 (2-Hydroxyacid oxidase 1 [8]) | IC50 [9] | inhibition [11] | IC50 [13] | IC50 [15] | IC50 (2-Hydroxyacid oxidase 1 [17]) | Ki [18] | Structure (SMILES) | fold change (FC) (Hepatocyte [1]) | fold change (FC) (Hepatocyte [2]) | Activity (Hepatocyte [3]) | Activity (Hepatocyte [6]) | fold change (FC) (Hepatocyte [7]) | fold change (FC) (Hepatocyte [10]) | Activity (Hepatocyte [12]) | fold change (FC) (Hepatocyte [14]) | Activity (HEK293) | fold change (FC) (Hepatocyte [16]) |
| --- | --- | --- | --- | --- | --- | --- | --- | --- | --- | --- | --- | --- | --- | --- | --- | --- | --- | --- | --- |
| 1.1 µM | Active | 4.2 µM | 1.1 µM | Active | 35 µM | 0.6 µM | 3.1 µM | 0.9 µM | N.O=C(O)c1cc(-c2ccc(CNc3ccc(Br)cc3)o2)ccc1O | 0.26 | 0.56 | Non-Toxic | Non-Toxic | 0.41 | 0.19 | Non-Toxic | 0.57 | Non-Toxic | 0.18 |
|  |  | 2.4 µM | 0.3 µM |  | 36 µM | 0.5 µM | 1.3 µM |  | C#CCCCC(=O)Nc1ccc(C(=O)c2ccc(NCc3ccc(-c4ccc(O)c(C(=O)O)c4)o3)cc2)cc1.N | 0.2 | 0.52 | Non-Toxic | Non-Toxic | 0.4 | 0.5 | Non-Toxic | 0.79 | Non-Toxic | 0.14 |
